This is a sample that favours compounds with a hit; in the whole collection about 2% have one here.
ASAP1 GAP inh – inhibitors of human ASAP1 ArfGAP activity | Q9ULH1 | ASAP1-stimulated ARF1 GTP hydrolysis, GDP FP detection | actives 0.19% (n = 360,000) | inhibition, % at 16.5 µM | AID 624377; in the data active = inhibition above about 25%
MBD2 DNA inh – blocks human MBD2 binding to methylated DNA; Q9UBB5; TR-FRET, MBD2 binding to methylated oligonucleotide; inhibition, % at 4.4 µM; actives 0.31% (n = 370,000); in the data active = inhibition above about 13%
Target sequence (Q9UBB5 whole entry, looked up): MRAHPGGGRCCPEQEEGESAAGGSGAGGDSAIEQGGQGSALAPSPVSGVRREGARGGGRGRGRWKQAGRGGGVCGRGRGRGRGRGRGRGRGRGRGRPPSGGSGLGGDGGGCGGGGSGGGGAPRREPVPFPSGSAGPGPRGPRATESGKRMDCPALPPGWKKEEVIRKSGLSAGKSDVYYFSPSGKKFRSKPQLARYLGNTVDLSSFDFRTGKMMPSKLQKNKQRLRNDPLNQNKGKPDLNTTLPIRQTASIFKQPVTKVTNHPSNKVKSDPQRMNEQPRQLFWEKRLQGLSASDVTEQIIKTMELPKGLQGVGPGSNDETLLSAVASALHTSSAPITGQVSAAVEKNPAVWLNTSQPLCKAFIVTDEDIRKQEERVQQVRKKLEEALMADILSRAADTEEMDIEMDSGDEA
UHRF1 binding – blocks human UHRF1 binding to methylated DNA. Q96T88. UHRF1 binding to methylated oligo, TR-FRET. inhibition, % at 4.4 µM. actives 0.75% (n = 370,000). AID 687016; in the data active = inhibition above about 21%;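 also: UHRF1 SRA domain binding a hemimethylated CpG hairpin DNA probe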
TCR-CD3 inh – blocks the human TCR-CD3 interaction | inhibition, % at 9.4 µM | actives 0.37% (n = 360,000) | TAMRA-labeled TCR probe fluorescence, biochemical; in the data active = inhibition above about 19%;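 also: recombinant mutant TCR 2C K166C tagged with TAMRA read by polarization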
ARFGAP1 inh – rat ARFGAP1 inhibition | Q62848 | Arfgap1-stimulated ARF1 GTP hydrolysis, GDP FP detection | inhibition, % at 16.5 µM | actives 0.26% (n = 360,000) | AID 651572;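 active = inhibition above a per-plate limit, mean inhibition of low control wells plus 3 SD, cut at about 25% in these data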
Target sequence (Q62848 1-136 limits assumed): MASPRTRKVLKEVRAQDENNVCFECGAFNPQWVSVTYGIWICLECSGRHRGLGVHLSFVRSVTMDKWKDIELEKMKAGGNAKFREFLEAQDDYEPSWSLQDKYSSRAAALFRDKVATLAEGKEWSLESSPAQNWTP
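Replicates: Single well per compound | Assay system: Truncated rat Arfgap1 GAP domain | Control set: No-Arfgap1 wells (100%) versus DMSO full-reaction wells (0%) | Times: Enzyme reaction 120 min at 25 °C after 20 min preincubation | Reagent: Human ARF1(Δ1-17)-GTP substrate | Measured by: Tracer-displacement fluorescence polarization with EDTA stop, 620/688 nm | Measure: Percent inhibition of Arfgap1-stimulated GTP hydrolysis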
LEDGF integ inh – blocks HIV-1 LEDGF/p75-dependent DNA integration | inhibition, % at 3.7 µM | TR-FRET IN-LEDGF/p75 DNA integration, Eu/Cy5 | actives 0.64% (n = 370,000);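 active = inhibition above the screen-wide mean plus 3 SD, cut at about 13% in these data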;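 also: signal is the Cy5 over europium emission ratio at 671 and 618 nm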
IN multimer up – HIV-1 integrase multimerization activation, counter-screen; shares compounds with LEDGF integ inh; TR-FRET HIV-1 integrase multimerization, biochemical; activation, % at 7.7 µM; actives 17% (n = 2,000); AID 1053131; in the data active = activation above about 8.9%
TRFRET interf – TR-FRET optical interference, LEDGF/p75 integration counter-screen; shares compounds with LEDGF integ inh; TR-FRET optical interference counterscreen, HIV-1 IN multimerization; inhibition, % at 7.7 µM; 2,000 tested, under 10 active; AID 1053135;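 active = inhibition above the mean over all tested compounds plus 3 SD, which no compound reached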
LEDGF integ conf – LEDGF/p75-dependent HIV-1 integration inhibition, confirmation; shares compounds with LEDGF integ inh; TR-FRET LEDGF/p75-dependent HIV-1 integration, biochemical; inhibition, % at 3.7 µM; actives 36% (n = 2,000); in the data active = inhibition above about 14%
Hits are given with their value; - = inactive; . = no result shown.

SMILES | ASAP1 GAP inh | MBD2 DNA inh | UHRF1 binding | TCR-CD3 inh | ARFGAP1 inh | LEDGF integ inh | IN multimer up | TRFRET interf | LEDGF integ conf
CC1(C(=O)Nc2cccc(C(F)(F)F)c2)Cc2c(-c3ccc4c(c3)OCO4)ccnc2O1 (stereo not given) | - | - | - | - | - | - | . | . | .
Cc1noc(C)c1C(=O)Nc1ccccc1-c1ccccc1 | - | - | - | - | - | 27.0 | - | - | -
O=Cc1cc(N=Nc2ccccc2Cl)ccc1O | - | - | - | - | - | 17 | - | - | 49
COCCN(CCOC)Cc1c(O)ccc2c1O/C(=C\c1ccc(C)o1)C2=O | - | - | - | - | - | 40 | 13 | - | 14
Cc1nnc(N/N=C/c2ccccc2O)n1N | - | - | - | - | - | 59 | - | - | -
Cc1ccc(CN2C(=O)C(CC(C)C)Nc3ncnc(N4CCN(c5ccccn5)CC4)c32)cc1 (stereo not given) | - | - | - | - | - | 91 | - | - | -
C/C(=N\NC(=O)c1cc2ccccc2cc1O)c1ccccn1 | - | - | - | - | - | - | . | . | .
COC(=O)c1sc2nc(N)c(C#N)cc2c1N | - | - | - | - | - | 33.8 | - | - | -
COc1cc(CCNC2=CC(=O)c3ncccc3C2=O)ccc1O | - | - | - | - | - | 29 | - | - | 60
COC(=O)c1c(NC(=O)C2CC=CCC2C(=O)O)sc(C)c1C (stereo not given) | - | - | - | - | - | - | . | . | .
O=S(=O)(Nc1ccc(Cc2ccncc2)cc1)N1CCCC1 | - | - | - | - | - | 25 | - | - | -
O=C(c1ccc(=O)oc1)N1CCOCC1 | - | - | 43 | - | - | 29 | - | - | 58
COC(=O)c1ccccc1-c1ccc(/C=N/NC(N)=O)o1 | - | - | - | - | - | - | . | . | .
COc1ccc(C2=NN(c3ccccc3)C(=O)/C2=C\c2ccc(O)c(OC)c2)cc1 | - | - | - | - | - | 17 | - | - | -
O=C(c1ccccc1)c1ccc2c(c1)OCCCO2 | - | - | - | - | - | - | . | . | .
Cc1ccc(S(=O)(=O)NCCCNc2ccc([N+](=O)[O-])cc2)cc1 | - | - | - | - | - | - | . | . | .
O=C(c1ccccc1)c1nn(-c2ccc(Cl)cc2)c(=O)cc1C(F)(F)F | - | - | - | - | - | 23 | - | - | 19
Cc1ccc(N(CCC(=O)Nc2nnc(C3CC3)s2)S(=O)(=O)c2ccccc2)cc1 | - | - | - | - | - | - | . | . | .
CCc1nnc(N/N=C/c2ccc(-c3ccc([N+](=O)[O-])cc3)o2)n1N | - | - | - | - | - | 46 | - | - | -
CCOC(=O)c1ccc(NC(=O)c2nc[nH]c2C(=O)NC)cc1 | - | - | - | - | - | 18.3 | - | - | -
O=C(Nc1nccs1)c1ccc(S(=O)(=O)N2CCCCC2)cc1 | - | - | - | - | - | 15 | - | - | -
Cc1cc(C)c(OC2(c3ccccc3)OC(=O)c3ccccc32)c(C)c1 (stereo not given) | - | - | - | - | - | 31.0 | - | - | -
O=C(Nc1ccc2cn[nH]c2c1)c1ccccc1F | - | - | - | - | - | - | . | . | .
CCC(=O)Nc1cccc(C2=NOC3(C2)C[C@@H](C(N)=O)N(C(=O)C(c2ccccc2)c2ccccc2)C3)c1 (stereo not given in full) | - | - | - | - | - | - | . | . | .
O=C1c2cccc3c2N(CCC3)C(=O)C1(F)c1ccccc1 (stereo not given) | - | - | - | - | - | 14.1 | - | - | -
SMILES | ASAP1 GAP inh | MBD2 DNA inh | UHRF1 binding | TCR-CD3 inh | ARFGAP1 inh | LEDGF integ inh | IN multimer up | TRFRET interf | LEDGF integ conf
CC(=O)Oc1ccc(/C=C2/C(=O)N(c3ccccc3)N=C2C)cc1 | - | 24 | - | - | - | 51 | - | - | -
O=S1(=O)c2ccccc2-c2c(nnn2Cc2ccccc2)CN1C1CC1 | . | - | - | . | . | - | . | . | .
CCCCNC(=O)C1C(c2ccc(C(F)(F)F)cc2)=Nc2ccccc2N1C(=O)c1cccc(C(F)(F)F)c1 (stereo not given) | - | - | - | - | - | - | . | . | .
Cc1nnc(N/N=C/c2ccc(-c3ccccc3F)o2)n1N | - | - | - | - | - | 44 | - | - | -
CCOC(=O)c1ccccc1NS(=O)(=O)c1ccc(OCC)cc1 | - | - | - | - | - | - | . | . | .
CC(C)Oc1cccc(NC(=O)C2(C)CCCN2C(=O)C(C)C)c1 (stereo not given) | - | - | - | - | - | - | . | . | .
Clc1ccc2oc(-c3ccccc3)nc2c1 | - | - | - | - | - | 19 | - | - | -
CCOc1ccc(NC(=O)CCC(=O)N/N=C/c2ccc3c(c2)OCO3)cc1 | - | - | - | - | - | - | . | . | .
CC(CNc1ccccc1O)C(=O)O (stereo not given) | - | - | - | - | - | 23 | 11 | - | -
Cc1ccc2nc(/C(C#N)=C\c3ccc([N+](=O)[O-])o3)[nH]c2c1 | - | - | - | - | - | - | . | . | .
Nc1ccccc1C(O)(Cc1ccccc1)c1ccccc1 (stereo not given) | - | - | - | - | - | 87 | - | - | -
O=C(O)CCCN1C(=O)/C(=C\c2ccco2)SC1=S | - | - | 52 | - | - | 35 | - | - | 40
CC(C(=O)N1CCN(Cc2ccc3c(c2)OCO3)CC1)n1cc([N+](=O)[O-])cn1 (stereo not given) | - | - | - | - | - | - | . | . | .
CC(=O)c1ccc(N2CCN(C(=S)Nc3ccc(Cl)c(Cl)c3)CC2)cc1 | - | - | - | - | - | - | . | . | .
Cc1cc(C(C)(C)C)cc(C)c1S(=O)(=O)N1CCN(C(=O)c2cc([N+](=O)[O-])c[nH]c2=O)CC1 | - | - | - | - | - | 28 | - | - | -
C[C@H](CO)N1C[C@H](C)[C@@H](CN(C)S(=O)(=O)c2cccs2)Oc2c(NC(=O)NC3CCCCC3)cccc2C1=O | - | - | - | - | - | 18 | - | - | -
CCOC(=O)N1CCC(Nc2ccc(N3C(=O)C4CCCCC4C3=O)cc2[N+](=O)[O-])CC1 (stereo not given) | - | - | - | - | - | - | . | . | .
O=C(O)c1ccc(S(=O)(=O)c2ccc3c(c2)C(=O)N(c2ccc(O)cc2)C3=O)cc1 | - | - | - | - | - | 16 | - | - | -
COc1cc(/C=C2\C(=O)N(CCC#N)N=C2C)ccc1OCC(=O)Nc1ccccc1 | - | - | - | - | - | - | . | . | .
CCc1nnc(NC(=O)CCC(=O)N2CCN(c3cccc(Cl)c3)CC2)s1 | - | - | - | - | - | - | . | . | .
O=c1c2c([N+](=O)[O-])cc([N+](=O)[O-])cc2nc2ccccn12 | - | - | - | - | - | 25 | - | - | 19
CC1=NN(c2ccccc2)C(=O)/C1=C/c1cccc(C)c1 | - | - | - | - | - | 16 | - | - | -
